# Compound activity from PubChem BioAssay.
# RBBP9 inh: human RBBP9 inhibitors, primary screen, biochemical, fluorescence polarization, FP-Rh probe, HTS. inhibition, % at 7.94 µM. 0.2% of 220,000 active. recombinant RBBP9;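 active means inhibition above the campaign mean of all tested compounds plus 3 SD, cut at about 14% in these data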;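 further: plate controls were DMSO wells with RBBP9 for no effect and wells lacking RBBP9 protein for full effect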
#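 Material: RBBP9 protein. Amount: RBBP9 at 2.5 µM in dispensed solution, before mixing. Schedule: 30 min then 45 min, 25 °C. Medium: Tris buffer pH 8.0, NaCl, Pluronic. Measured by: fluorescence polarization. Measure: percent inhibition from mP, scaled between DMSO and no-protein wells. Replication: one well per compound.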
# PRMT1 inh: PRMT1 methyltransferase inhibitors, primary screen, biochemical, fluorescence polarization | Protein arginine N-methyltransferase 1 (Homo sapiens), Q99873 | recombinant PRMT1, activity-based probe fluorescence polarization | inhibition, % at 2.79 µM | 1.3% of 370,000 active;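 active means inhibition above about 21% made by adding two undisclosed values, limit read from the data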
# PAD4 inh: human PAD4 inhibitors, primary screen, biochemical, fluorescence polarization, 1536-well format. 0.41% of 330,000 active. inhibition, % at 6.36 µM. recombinant PAD4, RCA probe fluorescence polarization. Protein-arginine deiminase type-4 (Homo sapiens), Q9UM07;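 active means percent inhibition above a cutoff equal to the mean of all tested compounds plus 3 SD, cut at about 15% in these data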;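 further: 0% = PAD4 with RCA probe and DMSO and 100% = probe without PAD4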
# SIAE inh: human SIAE inhibitors, primary screen, biochemical, fluorescence polarization, FP-Rh probe, 1536-well HTS. SIAE FP-Rh probe binding. inhibition, % at 9.66 µM. Sialate O-acetylesterase (Homo sapiens), Q9HAT2. 0.69% of 370,000 active;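 active means inhibition above a cutoff: mean of compounds within the control limits plus 3 SD of those, cut at about 17% in these data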;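 further: 0% = plate median of compound wells and 100% = probe without SIAE protein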
# Target sequence (Q9HAT2 whole entry, looked up): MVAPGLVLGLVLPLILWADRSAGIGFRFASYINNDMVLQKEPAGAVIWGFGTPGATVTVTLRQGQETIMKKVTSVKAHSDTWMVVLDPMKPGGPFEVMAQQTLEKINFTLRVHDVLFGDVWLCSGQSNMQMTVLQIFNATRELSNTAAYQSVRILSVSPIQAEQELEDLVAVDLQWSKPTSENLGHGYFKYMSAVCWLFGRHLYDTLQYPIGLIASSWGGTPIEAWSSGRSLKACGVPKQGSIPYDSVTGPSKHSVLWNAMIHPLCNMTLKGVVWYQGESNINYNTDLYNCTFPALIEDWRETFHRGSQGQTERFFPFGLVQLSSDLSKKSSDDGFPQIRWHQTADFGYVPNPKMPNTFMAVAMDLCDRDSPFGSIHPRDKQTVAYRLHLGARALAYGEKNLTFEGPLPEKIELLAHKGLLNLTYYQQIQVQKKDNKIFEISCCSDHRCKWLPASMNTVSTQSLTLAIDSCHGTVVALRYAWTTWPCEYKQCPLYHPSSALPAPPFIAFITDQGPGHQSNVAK
# GSTO1 counter: inhibitors of recombinant GSTO1, primary screen, counter-screen for RBBP9 inhibitor project, biochemical, fluorescence polarization. 1.1% of 300,000 active. activity-based probe fluorescence polarization. Glutathione S-transferase omega-1 (Homo sapiens), P78417. inhibition, % at 5.96 µM. AID 1974, 2009;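 active means inhibition above the campaign mean inhibition plus 3 SD, cut at about 35% in these data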;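 further: 0% = GSTO1-1 with DMSO and 100% = wells lacking GSTO1-1 enzyme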
# Starred values were filed as active, the others as inactive; / = not tested or not shown. An excerpt weighted towards active compounds, which were near 2.7% of everything screened.
SMILES,RBBP9 inh,PRMT1 inh,PAD4 inh,SIAE inh,GSTO1 counter
S=c1[nH]nc(-c2n[nH]c3c2CCC3)n1N=Cc1c[nH]c2ccccc12,/,22*,/,1,/
CCOc1c(Br)cc(CNc2ccc3c(c2)OCCO3)cc1OC,0,2,-6,29*,2
O=C(Cn1c(=O)n(Cc2ccco2)c(=O)c2c3c(sc21)CCCCC3)Nc1ccccc1,-14,24*,1,-50,6
CCCCNC(=O)C(=O)Nc1cc2c3c(c1)CCC(=O)N3CCC2,/,-1,1,17,2
O=C1C(NS(=O)(=O)c2ccccc2)=C(N2CCN(c3ccc(F)cc3)CC2)C(=O)c2ccccc21,-6,6,-4,2,20
O=C(OCC#CCSc1nnc(-c2ccncc2)o1)c1cccs1,-3,-3,-1,0,37*
COc1ccccc1CNc1ncnc2cc(Cl)ccc12,-4,-1,/,-4,/
CCOC(=O)CNC(=O)c1sc(NC(=O)c2ccccc2F)nc1C,2,4,-1,1,-3
Cc1ccccc1Cn1cc(COC(=O)NCC(C)C)nn1,/,-1,/,5,/
COc1cc(/C=C2\SC(=S)N(C(C(=O)O)c3ccccc3)C2=O)ccc1O (centres undefined),-105,17,-43,-149,-177
CC(C)(C)c1cc[n+](/C(C(=S)Nc2ccccc2F)=C(/[O-])c2ccc3c(c2)OCCO3)cc1,-9,24*,-2,-10,-2
c1ccc(-c2nn3c(C4CCCCC4)nnc3s2)nc1,-1,-1,4,2,-7
CCOc1ccc(NC(=O)C(c2ccccn2)N(C(=O)CCl)c2ccc(OC)cc2)cc1 (centres undefined),3,15,-9,4,36*
O=C(COC(=O)c1ccc([N+](=O)[O-])s1)NCc1ccccc1,-8,0,-1,-3,42*
N#CCC(N)=C(C#N)C#N,-2,1,-13,-4,79*
CC(=O)c1cccc(NC(=O)C2Cc3c(-c4cccc(C(C)=O)c4)ccnc3O2)c1 (centres undefined),/,-6,/,1,/
Cc1nnsc1C(=O)NC1CCCc2c1cnn2-c1ccc(C(C)(C)C)cc1 (centres undefined),/,2,0,1,35*
COc1ccc(OC)c(NC(=O)CCCc2ccccc2)c1,/,22*,2,-8,5
Cc1ccc(CCNC(=O)CS(=O)Cc2nc(-c3ccccc3F)oc2C)cc1 (centres undefined),/,0,-5,0,7
COc1cc(C=Nn2c(-c3cc(-c4ccccc4)n[nH]3)n[nH]c2=S)ccc1OC(C)=O,/,33*,/,9,/
Cc1ccc(/C=C/C(=O)OCC(=O)NCCc2ccc(S(N)(=O)=O)cc2)o1,/,5,0,0,/
COc1cc(N=C2C(=O)N3c4c(cccc42)C(C)=CC3(C)C)cc(OC)c1,0,5,-9,1,-3
N#Cc1c(Nc2ccccc2Cl)s[nH]c1=O,-3,23*,-2,0,-7
Oc1cc(Br)ccc1C=Nc1ccc(N2CCCCC2)cc1,-3,3,10,3,53*
O=C(CCN1CCN(c2ccccc2)CC1)N/N=C/c1ccc(O)c(O)c1O,10,23*,/,12,/
SMILES,RBBP9 inh,PRMT1 inh,PAD4 inh,SIAE inh,GSTO1 counter
COc1cc(S(=O)(=O)N2CCCC3(CCCCC3)C2)ccc1-n1cnnn1,-4,0,-1,-6,8
NC(=O)c1ncn([C@@H]2O[C@H](C(=O)N3CCN(CC(=O)Nc4ccccn4)CC3)[C@@H](O)[C@H]2O)n1,/,2,/,7,/
Cc1ccc(-n2nc(C)c3c2OC(N)=C(C#N)C3c2ccoc2)cc1 (centres undefined),7,4,-11,3,36*
Cc1ccc(N(CC(=O)NC(C)(C)C)C(=O)CNC(=O)c2cccs2)c(C)c1,-6,3,-10,3,2
CCOC(=O)c1cnn2c1[nH]c(=O)c1ccccc12,14,-1,3,-4,-2
CC1(OC(=O)CCc2ccccc2)C(=O)C=C2C=C3CCCN3C=C2C1=O (centres undefined),/,11,-11,6,36*
O=C(OCCOc1ccccc1Cl)c1ccc(-n2cnnn2)cc1,-4,1,-1,-5,2
O=C(O)c1ccc(COc2ccc([N+](=O)[O-])cc2Cl)cc1,/,6,/,-5,/
CCc1ccccc1NC(=O)CN(C)Cc1c(O)ccc2ccccc12,/,23*,1,-3,7
Cc1ccc[n+](-c2[nH]c(=O)sc2/C=N/N=C(\[O-])CCn2c3ccccc3c3ccccc32)c1,-3,11,3,-2,0
COc1cccc(NC(=O)N2CCc3nc(Nc4ccc(C(C)C)cc4)ncc3C2)c1,/,-4,/,-4,/
COc1ccc(N=Nc2n(C)c3ccccc3[n+]2C)cc1,-5,/,/,/,/
CCNc1ccccc(C(=O)/C=C/c2ccc3c(c2)OCO3)c1=O,-8,26*,-5,16,44*
CN(C)CCCN(C(=O)c1ccc(S(=O)(=O)N2CCc3ccccc32)cc1)c1nc2ccc(Cl)cc2s1,/,27*,9,-22,-10
Cc1ccc(S(=O)(=O)Nc2cc(C(C(=O)OC(C)C)C(=O)C(F)(F)F)c(O)c3ccccc23)c(C)c1 (centres undefined),6,25*,8,-1,44*
C[C@H](CO)N1C[C@H](C)[C@@H](CN(C)C(=O)Nc2ccccc2)Oc2c(NC(=O)C3CCCCC3)cccc2C1=O,/,-1,4,18*,/
CC(=O)N1c2ccccc2N=C(c2ccc3c(c2)OCO3)C1C(=O)NCc1ccccc1 (centres undefined),/,-2,/,-1,/
CCCOc1ccc(CSc2nnc(CCC)n2N)cc1,3,-1,-1,2,3
CCCN(C)C1CN(Cc2cn(CCCOC)nn2)S(=O)(=O)C1 (centres undefined),/,23*,/,-1,/
CSc1ccc(Cn2c(C)c(C(=O)NCc3ccc4c(c3)OCO4)sc2=O)cc1,/,1,/,-9,/
COc1ccc(C(C)(C)NC(=O)C2CCC(=O)N(CCCN3CCCC3=O)C2)cc1 (centres undefined),/,-3,-3,2,6
COC(=O)C1=C(O)/C(=C/c2ccc(OCC(=O)Nc3ccc(OC)cc3)cc2)N=C1C,/,2,/,0,/
CCOc1ccc(NC(=O)C(=O)N/N=C/c2cccnc2)cc1,3,-3,0,2,0
Fc1ccccc1/C=N/n1cc(-c2ccccc2)[nH]c1=S,-11,24*,2,1,-10
COCCSc1ccccc1C(=O)N1CCCC(C)C1 (centres undefined),-3,-4,2,1,13
